According to ChEMBL document CHEMBL1143502, “Fluorescent metal ion indicators based on benzoannelated crown systems: a green fluorescent indicator for intracellular sodium ions” (Bioorg Med Chem Lett, 2005):

What was measured:
Format in all cases: functional
[1] = The in vitro binding constant in presence of K+ was reported
Summary of the method: (§1)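 Fluorescence titration in pH 7.0 buffer series (50 mM MOPS, pH set with tetramethylammonium hydroxide) containing 0–1000 mM of the monovalent cation (Li+, Na+, K+ or Rb+) at 20 °C. Kd (mM) was taken from the intensity change with cation concentration, alongside the response S = I[bound]/I[free].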

[2] = The in vitro binding constant in presence of Li+ was reported; summary of the method: as §1
[3] = The in vitro binding constant in presence of Rb+ was reported; summary of the method: as §1

| Structure (SMILES) | Kd [1] | Kd [2] | Kd [3] |
| --- | --- | --- | --- |
| COC(=O)CN1CCOCCOCCOCCOc2cc(C3=C4C(C)=CC(C)=[N+]4[B-](F)(F)n4c(C)cc(C)c43)ccc21 | 170 mM |  |  |
| COC(=O)CN1CCOCCOCCOCCOc2cc(-c3c4cc(F)c(=O)cc-4oc4cc(O)c(F)cc34)ccc21 | 291 mM | 142 mM | 319 mM |
| COC(=O)CN1CCOCCOCCOc2cc(-c3c4cc(F)c(=O)cc-4oc4cc(O)c(F)cc34)ccc21 | 978 mM | 438 mM | 376 mM |
| COCCN1CCOCCOCCOCCOc2cc(-c3c4cc(F)c(=O)cc-4oc4cc(O)c(F)cc34)ccc21 | 269 mM |  |  |
| COC(=O)CN1CCOCCOCCOCCOc2cc(NC(=O)c3ccc(-c4c5cc(F)c(=O)cc-5oc5cc(O)c(F)cc45)c(C(=O)O)c3)ccc21 | 144 mM | 65 mM | 157 mM |
| COC(=O)CN1CCOCCOCCOCCOc2cc(-c3c4ccc(=[N+](C)C)cc-4oc4cc(N(C)C)ccc34)ccc21 | 254 mM |  |  |
| COC(=O)CN1CCOCCOCCOCCOCCOc2cc(-c3c4cc(F)c(=O)cc-4oc4cc(O)c(F)cc34)ccc21 | 11 mM |  | 25 mM |
